{"source": "ChEMBL document CHEMBL4364265", "about": "“Oridonin derivatives as potential anticancer drug candidates triggering apoptosis through mitochondrial pathway in the liver cancer cells” (Eur J Med Chem, 2019)", "key": {"HepG2 [1]": {"test_system": "HepG2", "experiment": "Induction of cell cycle arrest in human HepG2 cells assessed as accumulation at G1 phase at 0.5 uM incubated for 24 hrs by PI staining based flow cytometric analysis (reference value: 37.06%)", "assay_type": "functional"}, "PLC-PRF-5 [2]": {"test_system": "PLC-PRF-5", "experiment": "Antitumour activity against human PLC/PRF/5 cells xenografted in nude mouse assessed as tumour growth inhibition at 10 mg/kg, iv administrated once every 3 days for 4 weeks", "assay_type": "functional, organism-based", "outline": "(§1)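 PLC/PRF/5 xenograft. 2 × 10^7 cells in 0.2 mL saline were injected s.c. into the right forelimb of nude mice. At about 120 mm3, mice were randomized into 3 groups of 6 and dosed i.v. at 10 mg/kg once every three days for 4 weeks. Vehicle was 10% N-methylpyrrolidone/12% Tween-80/78% saline. Volume (a×b²/2) and body weight were recorded daily, and tumors were excised and weighed at the end.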"}, "HepG2 [3]": {"test_system": "HepG2", "experiment": "Induction of apoptosis in human HepG2 cells assessed as late apoptotic cells at 1 uM incubated for 24 hrs by annexin V staining based cell counting method (reference value: 5.65%)", "assay_type": "functional"}, "HepG2 [4]": {"test_system": "HepG2", "experiment": "Induction of ROS generation in human HepG2 cells by DCFH-DA staining-based flow cytometric analysis", "assay_type": "functional, cell-based", "outline": "(§2)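 Cells were treated with 0, 0.25, 0.5 or 1 µM compound, stained with 10 µM DCFH-DA for 20 min at 37 °C, washed three times, resuspended in PBS and read by flow cytometry. Data are mean ± SD of three independent experiments.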"}, "HepG2 [5]": {"test_system": "HepG2", "experiment": "Induction of ROS generation in human HepG2 cells at 1 uM by DCFH-DA staining-based flow cytometric analysis relative to control", "assay_type": "functional", "outline": "as §2"}, "HepG2 [6]": {"test_system": "HepG2", "experiment": "Induction of cell cycle arrest in human HepG2 cells assessed as accumulation at S phase at 0.25 uM incubated for 24 hrs by PI staining based flow cytometric analysis (reference value: 35.46%)", "assay_type": "functional"}, "HepG2 [7]": {"test_system": "HepG2", "experiment": "Induction of apoptosis in human HepG2 cells assessed as necrotic cells at 1 uM incubated for 24 hrs by annexin V staining based cell counting method (reference value: 3.40%)", "assay_type": "functional"}, "PLC-PRF-5 [8]": {"test_system": "PLC-PRF-5", "experiment": "Induction of cell cycle arrest in human PLC/PRF/5 cells assessed as accumulation at G2 phase at 0.25 uM incubated for 24 hrs by PI staining based flow cytometric analysis (reference value: 18.05%)", "assay_type": "functional"}, "HepG2 [9]": {"test_system": "HepG2", "experiment": "Induction of cell cycle arrest in human HepG2 cells assessed as accumulation at S phase at 0.5 uM incubated for 24 hrs by PI staining based flow cytometric analysis (reference value: 35.46%)", "assay_type": "functional"}, "HepG2 [10]": {"test_system": "HepG2", "experiment": "Induction of apoptosis in human HepG2 cells assessed as early apoptotic cells at 1 uM incubated for 24 hrs by annexin V staining based cell counting method (reference value: 3.60%)", "assay_type": "functional"}, "HepG2 [11]": {"test_system": "HepG2", "experiment": "Induction of apoptosis in human HepG2 cells assessed as necrotic cells at 0.25 uM incubated for 24 hrs by annexin V staining based cell counting method (reference value: 3.40%)", "assay_type": "functional"}, "HepG2 [12]": {"test_system": "HepG2", "experiment": "Induction of cell cycle arrest in human HepG2 cells assessed as accumulation at S phase at 1 uM incubated for 24 hrs by PI staining based flow cytometric analysis (reference value: 35.46%)", "assay_type": "functional"}, "PLC-PRF-5 [13]": {"test_system": "PLC-PRF-5", "experiment": "Induction of apoptosis in human PLC/PRF/5 cells assessed as necrotic cells at 1 uM incubated for 24 hrs by annexin V staining based cell counting method (reference value: 0.59%)", "assay_type": "functional"}, "HepG2 [14]": {"test_system": "HepG2", "experiment": "Induction of apoptosis in human HepG2 cells assessed as necrotic cells at 0.5 uM incubated for 24 hrs by annexin V staining based cell counting method (reference value: 3.40%)", "assay_type": "functional"}, "PLC-PRF-5 [15]": {"test_system": "PLC-PRF-5", "experiment": "Induction of cell cycle arrest in human PLC/PRF/5 cells assessed as accumulation at S phase at 0.5 uM incubated for 24 hrs by PI staining based flow cytometric analysis (reference value: 42.03%)", "assay_type": "functional"}, "PLC-PRF-5 [16]": {"test_system": "PLC-PRF-5", "experiment": "Induction of cell cycle arrest in human PLC/PRF/5 cells assessed as accumulation at G2 phase at 1 uM incubated for 24 hrs by PI staining based flow cytometric analysis (reference value: 18.05%)", "assay_type": "functional"}, "PLC-PRF-5 [17]": {"test_system": "PLC-PRF-5", "experiment": "Induction of cell cycle arrest in human PLC/PRF/5 cells assessed as accumulation at S phase at 0.25 uM incubated for 24 hrs by PI staining based flow cytometric analysis (reference value: 42.03%)", "assay_type": "functional"}, "HepG2 [18]": {"test_system": "HepG2", "experiment": "Induction of mitochondrial membrane potential loss in human HepG2 cell incubated for 24 hrs by JC1 staining based fluorescence microscopic method", "assay_type": "functional", "outline": "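Cells seeded in 12-well plates, cultured 12 h, treated 24 h (0, 0.25, 0.5, 1 µM). After a PBS wash, stained with JC-1 in medium for 20 min at 37 °C and washed three times. Red aggregate and green monomer fluorescence were imaged by fluorescence microscopy; the red/green ratio was taken; three independent experiments.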"}, "PLC-PRF-5 [19]": {"test_system": "PLC-PRF-5", "experiment": "Induction of apoptosis in human PLC/PRF/5 cells assessed as early apoptotic cells at 1 uM incubated for 24 hrs by annexin V staining based cell counting method (reference value: 5.65%)", "assay_type": "functional"}, "PLC-PRF-5 [20]": {"test_system": "PLC-PRF-5", "experiment": "Induction of cell cycle arrest in human PLC/PRF/5 cells assessed as accumulation at G1 phase at 1 uM incubated for 24 hrs by PI staining based flow cytometric analysis (reference value: 34.78%)", "assay_type": "functional"}, "[21]": {"experiment": "Toxicity in nude mouse xenografted with human PLC/PRF/5 cells assessed as change in body weight at 10 mg/kg, iv administrated once every 3 days for 4 weeks", "assay_type": "organism-based", "conditions": "in vivo", "outline": "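Nude mice were inoculated subcutaneously in the right forelimb with 2 × 10⁷ PLC/PRF/5 cells in 0.2 mL saline. At about 120 mm³, mice were randomized into 3 groups of 6. Dosing was i.v. once every three days for 4 weeks, with vehicle 10% N-methylpyrrolidone/12% Tween-80/78% saline. Body weight was recorded daily.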"}, "A549": {"test_system": "A549", "experiment": "Antiproliferative activity against human A549 cells incubated for 72 hrs by CCK8 cells", "assay_type": "functional, cell-based", "conditions": "A549, 72 h", "outline": "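CCK-8 proliferation assay. 10,000 cells per well were preincubated 24 h at 37 °C with 5% CO2, then given compound dissolved in DMSO and incubated 72 h. CCK-8 was added for 4 h and absorbance read at 450 nm. IC50 was taken from dose-response curves as mean ± SEM of at least three independent experiments, with paclitaxel as positive control. HepG2 and L-O2 were grown in DMEM/10% FBS; A549 and RPMI-8226 in RPMI 1640/10% FBS.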"}, "PLC-PRF-5 [22]": {"test_system": "PLC-PRF-5", "experiment": "Induction of apoptosis in human PLC/PRF/5 cells assessed as late apoptotic cells at 1 uM incubated for 24 hrs by annexin V staining based cell counting method (reference value: 4.81%)", "assay_type": "functional"}, "HepG2 [23]": {"test_system": "HepG2", "experiment": "Inhibition of colony formation in human HepG2 cells at 0.1 to 1 uM incubated for 10 days by crystal violet staining based microscopic method", "assay_type": "functional, cell-based", "outline": "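Five hundred cells plated per 30 mm dish and left 12 h. Medium with compound was added (0, 0.1, 0.5, 1 µM) or DMSO as negative control, and cells grew 10 days. Colonies were fixed in methanol 15 min, stained with 0.1% crystal violet 15 min, photographed and counted. Colony size was checked by microscope. Relative colony number is mean ± SD of ≥3 independent experiments.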"}, "PLC-PRF-5 [24]": {"test_system": "PLC-PRF-5", "experiment": "Antitumour activity against human PLC/PRF/5 cells xenografted in nude mouse assessed as reduction in tumour weight at 10 mg/kg, iv administrated once every 3 days for 4 weeks relative to control", "assay_type": "functional", "set-up": "scale not given: the % may be the effect or the level left", "outline": "as §1"}, "HepG2 [25]": {"test_system": "HepG2", "experiment": "Induction of apoptosis in human HepG2 cells assessed as late apoptotic cells at 0.25 uM incubated for 24 hrs by annexin V staining based cell counting method (reference value: 5.65%)", "assay_type": "functional"}}, "note": "Activity calls are given as the source filed them. The rule behind the calls is not given here."}
{"compound": "C=C1C(=O)[C@]23[C@H](OC(=O)/C=C/c4ccc(OC)cc4)[C@H]1CC[C@H]2[C@@]12CO[C@]3(O)[C@@H](O)[C@@H]1C(C)(C)CC[C@@H]2O", "values": [{"measurement": "Activity", "setting": "HepG2 [1]", "value": 39.07, "unit": "%"}, {"measurement": "TGI", "setting": "PLC-PRF-5 [2]", "value": "Active"}, {"measurement": "Activity", "setting": "HepG2 [3]", "value": 20.7, "unit": "%"}, {"measurement": "Activity", "setting": "HepG2 [4]", "value": "Dose-dependent effect"}, {"measurement": "fold change (FC)", "setting": "HepG2 [5]", "value": 3}, {"measurement": "Activity", "setting": "HepG2 [6]", "value": 33.94, "unit": "%"}, {"measurement": "Activity", "setting": "HepG2 [7]", "value": 4.1, "unit": "%"}, {"measurement": "Activity", "setting": "PLC-PRF-5 [8]", "value": 12.59, "unit": "%"}, {"measurement": "Activity", "setting": "HepG2 [9]", "value": 34.53, "unit": "%"}, {"measurement": "Activity", "setting": "HepG2 [10]", "value": 21.8, "unit": "%"}, {"measurement": "Activity", "setting": "HepG2 [11]", "value": 7.05, "unit": "%"}, {"measurement": "Activity", "setting": "HepG2 [12]", "value": 30.88, "unit": "%"}, {"measurement": "Activity", "setting": "PLC-PRF-5 [13]", "value": 0.45, "unit": "%"}, {"measurement": "Activity", "setting": "HepG2 [14]", "value": 5.75, "unit": "%"}, {"measurement": "Activity", "setting": "PLC-PRF-5 [15]", "value": 39.83, "unit": "%"}, {"measurement": "Activity", "setting": "PLC-PRF-5 [16]", "value": 6.11, "unit": "%"}, {"measurement": "Activity", "setting": "PLC-PRF-5 [17]", "value": 46.59, "unit": "%"}, {"measurement": "Activity", "setting": "HepG2 [18]", "value": "Dose-dependent effect"}, {"measurement": "Activity", "setting": "PLC-PRF-5 [19]", "value": 29.39, "unit": "%"}, {"measurement": "Activity", "setting": "PLC-PRF-5 [20]", "value": 45.41, "unit": "%"}, {"measurement": "Activity", "setting": "[21]", "value": "Non-Toxic"}, {"measurement": "IC50", "setting": "A549", "value": 12, "unit": "µM"}, {"measurement": "Activity", "setting": "PLC-PRF-5 [22]", "value": 36.66, "unit": "%"}, {"measurement": "inhibition", "setting": "HepG2 [23]", "value": "Active"}, {"measurement": "Activity", "setting": "PLC-PRF-5 [24]", "value": 38.1, "unit": "%"}, {"measurement": "Activity", "setting": "HepG2 [25]", "value": 5.7, "unit": "%"}]}
